How the values were obtained:
[1] = Capacity factor of compound was determined by immobilized artificial membrane chromatography; assay type: ADME
Procedure, shortened: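 Immobilized artificial membrane HPLC, isocratic 10 mM ammonium acetate pH 5.4 at 1.0 mL/min, detection by ESI-MS (pyridinium salts) or APCI-MS (dihydropyridine prodrugs). k'IAM = (tR compound − tR citric acid)/tR citric acid, citric acid serving as void marker.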

[2] = molecular target: T1, Thyrotropin-releasing hormone receptor (Rattus norvegicus, UniProt Q01717); assay: Inhibition of [3H][3-Me-His2]-TRH binding to thyrotropin releasing hormone receptor of rat forebrain
T1 sequence (Q01717 whole entry): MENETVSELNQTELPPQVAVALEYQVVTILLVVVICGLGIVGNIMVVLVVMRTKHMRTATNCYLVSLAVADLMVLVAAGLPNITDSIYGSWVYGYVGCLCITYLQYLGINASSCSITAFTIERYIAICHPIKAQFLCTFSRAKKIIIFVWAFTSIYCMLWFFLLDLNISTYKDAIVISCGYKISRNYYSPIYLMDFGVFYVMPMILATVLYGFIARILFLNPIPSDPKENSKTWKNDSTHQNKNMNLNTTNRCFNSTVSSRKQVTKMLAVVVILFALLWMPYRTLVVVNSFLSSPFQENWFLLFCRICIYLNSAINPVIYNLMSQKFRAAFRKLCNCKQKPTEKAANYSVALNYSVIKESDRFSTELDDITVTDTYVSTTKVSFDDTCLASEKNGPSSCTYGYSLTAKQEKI
Procedure, shortened: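 Rat forebrain membrane suspension in 20 mM phosphate pH 7.4, incubated 180 min at 4 °C with 2 nM [3H][3-Me-His2]TRH and varying test concentrations. Nonspecific binding defined with 10 µM TRH; Ki reported.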

[3] = system: Rattus norvegicus; assay: Maximal changes in rat hippocampal acetylcholine concentration after administration of compound through a microdialysis probe; assay type: functional, Hippocampus
Procedure, shortened: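 Male Sprague–Dawley rats (250–300 g), guide cannula in ventral hippocampus, probe (4 mm polycarbonate) inserted after 7 days. Perfused with artificial CSF plus 2 µM neostigmine at 2 µL/min; baseline is mean of three 20-min fractions. Compound perfused at 1 nmol/µL through probe; maximal ACh change expressed as % of baseline.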

[4] = Partition coefficient (logP); assay type: physicochemical; settings: octanol/water
[5] = system: Mus musculus; assay: Sleeping time of mice was determined after intravenous administration of compound at 15 umol/kg of body weight; assay type: functional
Procedure, shortened: (§1)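 Swiss Webster mice (30 ± 2 g), 8–16 per group; 15 µmol/kg compound iv via tail vein in degassed saline, vehicle controls 1.5 mL/kg. Sodium pentobarbital 60 mg/kg ip after 10 min; sleeping time timed from loss to regain of righting reflex.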

[6] = system: Mus musculus; assay: Sleeping time decrease in mice was determined after intravenous administration of compound at 1 umol/kg of body weight; assay type: functional
[7] = system: Mus musculus; assay: Sleeping time decrease in mice was determined after intravenous administration of compound at 5 umol/kg of body weight; assay type: functional
Procedure, shortened: (§2)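 Swiss Webster mice (30 ± 2 g), 8–16 per group, given compound iv via tail vein in degassed saline; controls received saline 1.5 mL/kg. Sodium pentobarbital 60 mg/kg ip 10 min later; sleeping time from loss to regain of righting reflex; decrease versus saline control, mean ± SEM.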

[8] = system: Mus musculus; assay: Sleeping time decrease in mice was determined after intravenous administration of compound at 15 umol/kg of body weight; assay type: functional; procedure, shortened: as §2
[9] = system: Mus musculus; assay: Sleeping time decrease in mice was determined after intravenous administration of compound at 50 umol/kg of body weight; assay type: functional; procedure, shortened: as §2
[10] = system: Mus musculus; assay: Sleeping time decrease in mice was determined after intravenous administration of compound at 0.5 umol/kg of body weight; assay type: functional; procedure, shortened: as §2
[11] = system: Mus musculus; assay: Sleeping time of mice was determined after intravenous administration of compound at 15 umol/kg of Body Weight; assay type: functional; procedure, shortened: as §1
[12] = Half-life of compound in rat brain homogenate was determined; assay type: ADME, tissue-based
Procedure, shortened: (§3)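 About 100 nmol compound per 1 mL rat plasma or 20% rat brain homogenate (0.1 M phosphate, pH 7.4), shaken at 37 °C. Aliquots taken at 2–90 min and quenched in ice-cold 5% acetic acid/acetonitrile, then centrifuged. Loss of compound followed by HPLC against standards in heat-denatured matrix; t1/2 from the decline.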

[13] = Half-life of compound in rat plasma was determined; assay type: ADME, cell-free; procedure, shortened: as §3

Row | Structure (SMILES) | K''IAM [1] | Ki [2] [µM] | logP [4] | half-life [12] [min] | half-life [13] [min] | Maximal change [3] [%] | Sleeping time [5] [min] | Sleeping time [6] [min] | Sleeping time [7] [min] | Sleeping time [8] [min] | Sleeping time [9] [min] | Sleeping time [10] [min] | Sleeping time [11] [min]
1 | NC(=O)c1ccc[n+](CCC[C@H](NC(=O)[C@@H]2CCC(=O)N2)C(=O)N2CCC[C@H]2C(N)=O)c1 | 0.49 | > 10 | -1.74 |  |  | 145 |  |  |  |  |  |  | 
2 | NC(=O)c1ccc[n+](C[C@H](NC(=O)[C@@H]2CCC(=O)N2)C(=O)N2CCC[C@H]2C(N)=O)c1.O=C([O-])C(F)(F)F | 0.3 | > 10 | -2.64 |  |  | 279 |  |  |  |  |  |  | 75.9
3 | NC(=O)[C@@H]1CCCN1C(=O)[C@H](Cc1cnc[nH]1)NC(=O)[C@@H]1CCC(=O)N1 [PROTIRELIN] | 0.51 | 0.0423 | -1.74 | 16 | 11 | 394 |  |  |  |  |  |  | 26
4 | NC(=O)c1ccc[n+](CC[C@H](NC(=O)[C@@H]2CCC(=O)N2)C(=O)N2CCC[C@H]2C(N)=O)c1 | 0.42 | > 10 | -2.18 |  |  | 216 |  |  |  |  |  |  | 
5 | NC(=O)c1ccc[n+](CCCC[C@H](NC(=O)[C@@H]2CCC(=O)N2)C(=O)N2CCC[C@H]2C(N)=O)c1 | 0.6 | > 10 | -1.29 |  |  | 242 |  |  |  |  |  |  | 

Continued, in another order:

Row | K''IAM [1] | Ki [2] [µM] | logP [4] | half-life [12] [min] | half-life [13] [min] | Structure (SMILES) | Maximal change [3] [%] | Sleeping time [5] [min] | Sleeping time [6] [min] | Sleeping time [7] [min] | Sleeping time [8] [min] | Sleeping time [9] [min] | Sleeping time [10] [min] | Sleeping time [11] [min]
6 | 0.55 |  | -3.29 |  |  | NC(=O)C1=CN(C[C@H](NC(=O)[C@@H]2CCC(=O)N2)C(=O)N2CCC[C@H]2C(N)=O)C=CC1 |  | 19.4 | 5.4 | 14.1 | 23.2 | 24.2 | 2.8 | 
7 | 1.47 |  | -2.39 |  |  | NC(=O)C1=CN(CCC[C@H](NC(=O)[C@@H]2CCC(=O)N2)C(=O)N2CCC[C@H]2C(N)=O)C=CC1 |  |  |  |  |  |  |  | 58.1
8 | 2.3 |  | -1.94 |  |  | NC(=O)C1=CN(CCCCC(NC(=O)[C@@H]2CCC(=O)N2)C(=O)N2CCC[C@H]2C(N)=O)C=CC1 (stereo partly specified) |  |  |  |  |  |  |  | 48.8
9 | 0.8 |  | -2.84 |  |  | NC(=O)C1=CN(CCC(NC(=O)[C@@H]2CCC(=O)N2)C(=O)N2CCC[C@H]2C(N)=O)C=CC1 (stereo partly specified) |  |  |  |  |  |  |  | 44.7

Source: ChEMBL document CHEMBL1137824, “Centrally acting and metabolically stable thyrotropin-releasing hormone analogues by replacement of histidine with substituted pyridinium” (J Med Chem, 2004)
